# Results taken from ChEMBL document CHEMBL1130181, “Importance of the C-1 substituent in classical cannabinoids to CB2 receptor selectivity: synthesis and characterization of a series of O,2-propano-delta 8-tetrahydrocannabinol analogs” (J Med Chem, 1997).
# Assays:
# [1] = organism: Mus musculus; assay: Inhibition of electrically-evoked contractions of mouse vas deferens; format: functional
# Procedure, shortened: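 Mouse isolated vas deferens; response is drug-induced inhibition of electrically evoked contractions. Drugs mixed with 2 parts Tween 80 by weight and dispersed in 0.9% saline. EC50 with 95% confidence limits from nonlinear regression of log concentration–response curves.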
# [2] = organism: Mus musculus; assay: Dissociation constant of SR-141716A determined in the presence using mouse vas deferens.; format: functional
# Procedure, shortened: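 Mouse isolated vas deferens, electrically evoked contractions; agonist concentration–response curves run with SR-141716A at 31.62 nM or with Tween 80 vehicle. Kd from (x−1)=B/Kd, where x is the dose ratio. Dose ratios and 95% confidence limits by symmetrical (2+2) dose parallel line assay, using agonist concentration pairs on the steepest part of each curve.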
# [3] = biological target: Cannabinoid receptor 1 (Rattus norvegicus, UniProt P20272); assay: Binding affinity for cannabinoid receptor 1.
# [4] = tested on: Mus musculus; assay: Rectal temperature in the mouse model, following intravenous administration of the compound(60 mg/kg), in the tail vein.; format: functional
# Procedure, shortened: (§1)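 Mice dosed by tail-vein iv injection in 1:1:18 emulphor:ethanol:saline, 0.1 mL/10 g body weight. Tetrad scored for spontaneous activity, tail-flick antinociception, rectal temperature and ring immobility. Values reported as ED50 ± SE from ALLFIT analysis, or as percent effect (temperature change for RT) at the stated dose (mg/kg).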
# [5] = biological target: Cannabinoid receptor (Homo sapiens) (UniProt P34972+P21554); assay: Ratio of binding affinities in cannabinoid CB1 receptor against cannabinoid CB2 receptor; format: protein assay
# Procedure, shortened: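 Ratio of Ki values. CB1 Ki from displacement of 1 nM [3H]CP-55,940 in whole-brain P2 membranes. CB2 Ki from the same radioligand on CHO cells expressing cloned human CB2. Both Ki values from […].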
# [6] = tested on: Mus musculus; assay: Rectal temperature in the mouse model, following intravenous administration of the compound, in the tail vein.at the dose (100 mg/kg); format: functional; procedure, shortened: as §1
# [7] = tested on: Mus musculus; assay: Rectal temperature in the mouse model, following intravenous administration (30 mg/kg), in the tail vein.; format: functional; procedure, shortened: as §1
# Cannabinoid receptor (Homo sapiens), sequence (P21554 whole entry, looked up): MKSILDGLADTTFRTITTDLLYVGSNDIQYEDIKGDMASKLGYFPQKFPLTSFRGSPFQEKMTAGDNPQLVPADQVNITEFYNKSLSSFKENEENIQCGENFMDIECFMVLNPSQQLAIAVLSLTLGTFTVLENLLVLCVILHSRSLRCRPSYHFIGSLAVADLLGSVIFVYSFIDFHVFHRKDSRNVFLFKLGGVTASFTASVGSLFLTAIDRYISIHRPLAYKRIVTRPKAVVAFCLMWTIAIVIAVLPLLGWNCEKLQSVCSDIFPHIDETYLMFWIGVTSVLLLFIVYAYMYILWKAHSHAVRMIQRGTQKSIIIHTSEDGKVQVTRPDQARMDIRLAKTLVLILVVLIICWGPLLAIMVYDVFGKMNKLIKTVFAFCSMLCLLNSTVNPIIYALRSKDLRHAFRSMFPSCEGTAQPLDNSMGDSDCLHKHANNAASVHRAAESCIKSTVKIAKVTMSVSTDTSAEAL
# Cannabinoid receptor (Homo sapiens), sequence (P34972 whole entry, looked up): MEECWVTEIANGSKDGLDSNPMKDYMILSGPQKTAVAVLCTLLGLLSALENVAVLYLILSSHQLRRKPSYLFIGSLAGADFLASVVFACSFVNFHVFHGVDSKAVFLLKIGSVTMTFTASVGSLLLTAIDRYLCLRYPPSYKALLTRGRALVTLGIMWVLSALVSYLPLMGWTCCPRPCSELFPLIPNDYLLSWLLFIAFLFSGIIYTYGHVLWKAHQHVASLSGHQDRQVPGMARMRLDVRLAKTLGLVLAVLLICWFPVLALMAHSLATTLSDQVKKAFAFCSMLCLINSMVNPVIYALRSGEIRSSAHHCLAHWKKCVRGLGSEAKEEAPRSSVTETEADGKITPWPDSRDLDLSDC
# Cannabinoid receptor 1, sequence (P20272 whole entry): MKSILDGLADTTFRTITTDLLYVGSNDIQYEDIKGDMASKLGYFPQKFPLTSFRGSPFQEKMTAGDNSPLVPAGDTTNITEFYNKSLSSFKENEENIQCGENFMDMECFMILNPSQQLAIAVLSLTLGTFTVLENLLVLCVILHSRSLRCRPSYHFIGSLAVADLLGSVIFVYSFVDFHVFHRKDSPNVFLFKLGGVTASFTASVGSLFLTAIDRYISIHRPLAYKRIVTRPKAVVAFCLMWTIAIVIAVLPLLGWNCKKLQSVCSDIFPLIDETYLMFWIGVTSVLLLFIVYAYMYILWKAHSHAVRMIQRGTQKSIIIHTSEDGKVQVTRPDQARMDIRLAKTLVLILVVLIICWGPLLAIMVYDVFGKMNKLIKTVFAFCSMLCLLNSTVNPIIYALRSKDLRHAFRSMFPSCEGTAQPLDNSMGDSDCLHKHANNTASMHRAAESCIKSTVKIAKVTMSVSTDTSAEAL
smiles,measurement,setting,value
CCCCCc1cc2c(c3c1CCCO3)C1C[C@@H](O)CC[C@H]1C(C)(C)O2 (stereo partly drawn),EC50,[1],83.5 nM
same,Kd,[2],1.67 nM
CCCCCc1cc2c(c3c1CCCO3)C1CC(=O)CC[C@H]1C(C)(C)O2 (stereo partly drawn),Ki,[3],90 nM
same,EC50,[1],7.23 nM
same,Temperature,[4],-2.9 °C
same,Kd,[2],1.72 nM
same,Ratio,[5],3.9
CCCCCc1cc2c(c3c1CCCO3)C1CC=CC[C@H]1C(C)(C)O2 (stereo partly drawn),Ki,[3],364 nM
same,EC50,[1],16.5 nM
same,Kd,[2],2.97 nM
same,Temperature,[6],-1.2 °C
same,Ratio,[5],2.8
CCCCCc1cc2c(c3c1CCCO3)C1C[C@H](O)CC[C@H]1C(C)(C)O2 (stereo partly drawn),EC50,[1],8.35 nM
same,Kd,[2],1.67 nM
C=C1CC[C@@H]2C(C1)c1c(cc(CCCCC)c3c1OCCC3)OC2(C)C (stereo partly drawn),EC50,[1],28.6 nM
same,Temperature,[7],-3.6 °C
same,Kd,[2],2.49 nM
same,Ratio,[5],4.4
